Active and inactive are the calls of the source. The rule behind the calls is not given here.
Tests used:
[1] = system: HEp-2; assay: Cytotoxicity against human Hep2 cells after 24 hrs by MTT assay; format: functional, cell-based; details: HEp-2, 24 h
Outline: (§1)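 Cells seeded at 1.2 × 10^4 per well in 96-well plates, grown 24 h, then treated over 10.7–81 µM for 6, 12, 24, 36 or 48 h. Viability read by MTT. DMSO kept below 0.05%. IC50 taken at 24 h.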

[2] = system: HEp-2; assay: Cytotoxicity against human Hep2 cells at 36 uM after 24 hrs by MTT assay; format: functional; outline: as §1
[3] = system: HEp-2; assay: Induction of apoptosis in human Hep2 cells assessed as accumulation in subG1 phase using PI staining by flow cytometeric analysis; format: functional
Outline: (§2)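 ATCC HEp-2 in RPMI-1640 with 10% FBS at 37 °C, 5% CO2, exposed to 36 µM for 0, 6, 12 or 24 h. 1 × 10^6 cells were fixed in 70% ethanol at 4 °C for at least 12 h, then stained on ice in the dark for 30 min with 50 µg/mL PI plus 1 mg/mL RNase A. Read by flow cytometry, ≥10 000 cells per sample. SubG1 counted as the apoptotic fraction. n = 3.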

[4] = system: HEp-2; assay: Induction of apoptosis in human Hep2 cells assessed as morphological changes at 36 uM after 24 hrs by microscopy; format: functional, cell-based
[5] = system: HEp-2; assay: Cell cycle arrest in human Hep2 cells assessed as accumulation at G2/M phase at 36 uM after 6 hrs using propidium iodide staining by flow cytometry; format: functional; outline: as §2
[6] = system: HEp-2; assay: Cell cycle arrest in human Hep2 cells assessed as accumulation at G2/M phase at 36 uM after 12 hrs using propidium iodide staining by flow cytometry; format: functional; outline: as §2
[7] = system: HEp-2; assay: Cell cycle arrest in human Hep2 cells assessed as accumulation at G2/M phase at 36 uM after 24 hrs using propidium iodide staining by flow cytometry; format: functional; outline: as §2
[8] = system: HEp-2; assay: Induction of ROS generation in human Hep2 cells at 36 uM after 3 hrs relative to control; format: functional, cell-based
Outline: (§3)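 Cells exposed to 36 µM for 0, 3, 6, 12 or 24 h, then loaded with DCF-DA (10 mM as printed) for 15 min at 37 °C. Harvested, resuspended in PBS and read by flow cytometry (ex 480 nm, em 525 nm). Result given as % DCF-positive cells. n = 3.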

[9] = system: HEp-2; assay: Induction of ROS generation in human Hep2 cells assessed as ratio of DCF-positive cells at 36 uM after 3 hrs relative to control; format: functional; outline: as §3
[10] = system: HEp-2; assay: Induction of ROS generation in human Hep2 cells assessed as ratio of DCF-positive cells at 36 uM after 6 hrs relative to control; format: functional; outline: as §3
[11] = system: HEp-2; assay: Induction of ROS generation in human Hep2 cells assessed as ratio of DCF-positive cells at 36 uM after 12 hrs relative to control; format: functional; outline: as §3
[12] = system: HEp-2; assay: Induction of ROS generation in human Hep2 cells assessed as ratio of DCF-positive cells at 36 uM after 24 hrs relative to control; format: functional; outline: as §3
[13] = system: HEp-2; assay: Induction of ROS generation in human Hep2 cells assessed as ROS level at 36 uM after 24 hrs in presence of N-acetyl-cysteine ROS scavenger; format: functional
Outline: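 ROS read as % DCF-positive cells after 24 h co-incubation of 36 µM with 2.5 mM N-acetylcysteine. DCF-DA loading 15 min at 37 °C; flow cytometry at ex 480 / em 525 nm. n = 3.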

[14] = system: HEp-2; assay: Induction of apoptosis in human Hep2 cells assessed as accumulation in subG1 phase using PI staining at 36 uM after 24 hrs by flow cytometeric analysis in presence of N-acetyl-cysteine ROS scavenger; format: functional
Outline: (§4)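 HEp-2 cells were pretreated 1 h with 2.5 mM N-acetylcysteine, then co-incubated with 36 µM for 24 h. They were then fixed in 70% ethanol (≥12 h, 4 °C) and stained on ice in the dark for 30 min with 50 µg/mL PI and 1 mg/mL RNase A. G2/M and subG1 fractions were read by flow cytometry, ≥10 000 cells counted. n = 3.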

[15] = system: HEp-2; assay: Induction of apoptosis in human Hep2 cells assessed as accumulation in G2/M phase using PI staining at 36 uM after 24 hrs by flow cytometeric analysis in presence of N-acetyl-cysteine ROS scavenger; format: functional; outline: as §4
[16] = system: HEp-2; assay: Induction of apoptosis in human Hep2 cells assessed as apoptotic bodies using acridine orange staining at 36 uM after 24 hrs by microscopic analysis; format: functional, cell-based
[17] = system: HEp-2; assay: Induction of apoptosis in human Hep2 cells assessed as fragmented DNA using acridine orange staining at 36 uM after 24 hrs by microscopic analysis; format: functional, cell-based
[18] = system: HEp-2; assay: Induction of apoptosis in human Hep2 cells assessed as apoptotic bodies using acridine orange staining at 36 uM after 24 hrs by microscopic analysis in presence of N-acetyl-cysteine ROS scavenger; format: functional, cell-based
[19] = system: HEp-2; assay: Induction of apoptosis in human Hep2 cells assessed as fragmented DNA using acridine orange staining at 36 uM after 24 hrs by microscopic analysis in presence of N-acetyl-cysteine ROS scavenger; format: functional, cell-based
[20] = system: HEp-2; assay: Induction of apoptosis in human Hep2 cells assessed as decrease in mitochondrial membrane potential using rhodamine 123 staining at 36 uM after 24 hrs by FACScan flow cytometry; format: functional; parameters: scale not given: the % may be the effect or the level left
Outline: (§5)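 Membrane potential: HEp-2 exposed to 36 µM for 0–24 h, alone or with 2.5 mM N-acetylcysteine for 24 h. Cells collected into PBS with 1 µg/mL rhodamine-123, held 15 min at 37 °C, then read by flow cytometry for % rhodamine-123-bright cells. n = 3.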

[21] = system: HEp-2; assay: Induction of apoptosis in human Hep2 cells assessed as decrease in mitochondrial membrane potential using rhodamine 123 staining at 36 uM after 24 hrs by FACScan flow cytometry in presence of N-acetyl-cysteine ROS scavenger; format: functional; parameters: scale not given: the % may be the effect or the level left; outline: as §5
[22] = system: HEp-2; assay: Induction of apoptosis in human Hep2 cells assessed as increase in pro-apoptotic Bax protein at 36 uM after 6 hrs by Western blot analysis; format: functional, cell-based
Outline: (§6)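 Treatment: 36 µM for 0, 6, 12 or 24 h, alone or with 2.5 mM N-acetylcysteine or 500 U/mL catalase. Lysis 60 min at 4 °C in Hepes pH 7.4/1% Triton X-100 with phosphatase and protease inhibitors, spin 13000g. Lysates run on 12% SDS-PAGE, blotted to nitrocellulose, probed with polyclonal antibodies, HRP/DAB detection. Representative of ≥3 experiments.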

[23] = system: HEp-2; assay: Induction of apoptosis in human Hep2 cells assessed as increase in cytochrome c at 36 uM after 12 hrs by Western blot analysis; format: functional, cell-based; outline: as §6
[24] = system: HEp-2; assay: Induction of apoptosis in human Hep2 cells assessed as decrease in Bcl-2 at 36 uM after 12 hrs by Western blot analysis; format: functional, cell-based; details: in the assay text read “after 24 hrs” for “after 12 hrs”; outline: as §6
[25] = system: HEp-2; assay: Induction of apoptosis in human Hep2 cells assessed as increase in AIF level at 36 uM after 6 hrs by Western blot analysis; format: functional, cell-based; outline: as §6

C=C1C(=O)[C@]23[C@H](O)[C@H]1CC[C@H]2[C@@]12CO[C@]3(O)[C@@H](O)[C@@H]1C(C)(C)CC[C@@H]2O [ORIDONIN]
IC50 [1]: 37.1 µM
Activity [2]: 50%
Activity [3]: 26.57%
Activity [4]: Active
Activity [5]: 32.84%
Activity [6]: 40.57%
Activity [7]: 25.84%
Activity [8]: Active
Activity [9]: 16.65%
Activity [10]: 17.25%
Activity [11]: 24.21%
Activity [12]: 24.86%
Activity [13]: 4.41%
Activity [14]: 3.39%
Activity [15]: 14%
Activity [16]: Active
Activity [17]: Active
Activity [18]: inactive
Activity [19]: inactive
Activity [20]: 58.6%
Activity [21]: 89.31%
Activity [22]: Active
Activity [23]: Active
Activity [24]: Active
Activity [25]: Active

Reference: ChEMBL document CHEMBL1165982, “Induction of G(2)/M phase arrest and apoptosis by oridonin in human laryngeal carcinoma cells” (J Nat Prod, 2010)
